The values that follow come from ChEMBL document CHEMBL3817796, “Discovery of Novel 15-Lipoxygenase Activators To Shift the Human Arachidonic Acid Metabolic Network toward Inflammation Resolution” (J Med Chem, 2016).

The source made the active and inactive calls. No cut-off for these calls is given here.

Experiment [1] has as its target T1, Polyunsaturated fatty acid lipoxygenase ALOX15 (Homo sapiens) (UniProt P16050).
T1 sequence (whole entry): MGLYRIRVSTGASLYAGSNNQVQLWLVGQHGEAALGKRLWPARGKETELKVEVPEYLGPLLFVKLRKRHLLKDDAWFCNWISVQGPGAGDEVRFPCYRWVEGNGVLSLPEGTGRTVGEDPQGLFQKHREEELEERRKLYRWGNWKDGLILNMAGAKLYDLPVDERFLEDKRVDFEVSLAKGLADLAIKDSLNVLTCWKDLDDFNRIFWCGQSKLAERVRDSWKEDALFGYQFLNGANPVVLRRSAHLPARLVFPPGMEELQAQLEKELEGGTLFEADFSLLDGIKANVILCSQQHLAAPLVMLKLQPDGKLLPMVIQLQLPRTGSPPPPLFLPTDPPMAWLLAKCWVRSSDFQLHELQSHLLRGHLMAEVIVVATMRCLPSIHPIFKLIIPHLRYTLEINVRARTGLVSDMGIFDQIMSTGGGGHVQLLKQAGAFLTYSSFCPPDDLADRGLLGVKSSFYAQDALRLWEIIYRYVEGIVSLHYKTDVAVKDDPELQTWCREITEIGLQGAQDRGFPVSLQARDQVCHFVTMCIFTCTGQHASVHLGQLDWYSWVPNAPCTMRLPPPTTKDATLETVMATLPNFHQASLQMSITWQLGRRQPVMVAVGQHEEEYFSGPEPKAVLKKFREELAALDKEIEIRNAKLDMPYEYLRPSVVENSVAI
Put plainly: Activation of 15-LOX in human whole blood assessed as increase in 15-HETE production at 100 uM pre-incubated for 20 mins before stimulation with LPS and A23187 for 120 mins in presence of 0.16 to 20 uM 5-LOX inhibitor Zileuton by LC-MS/MS method. It counts as tissue-based. The method in brief: (§1)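 Human blood preincubated 20 min at 37 °C with DMSO vehicle or compound in DMSO. LPS added at 100 μg/mL for 24 h at 37 °C, then A23187 at 20 μg/mL final. Samples frozen in liquid nitrogen at time points, lysed by freeze–thaw, with PGB2 internal standard. Analysed by C18 LC-MRM MS, negative ion. Change = control-normalized concentration minus 1, ×100%; 120 min value from AUC.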

Experiment [2] concerns the target T1, Polyunsaturated fatty acid lipoxygenase ALOX15 (Homo sapiens). Put plainly: Activation of 15-LOX in human whole blood assessed as increase in 15-HETE production at 100 uM pre-incubated for 20 mins before stimulation with LPS and A23187 for 120 mins by LC-MS/MS method. It counts as tissue-based. An outline of the steps:
as §1

The target of experiment [3] is T2, Polyunsaturated fatty acid 5-lipoxygenase (Homo sapiens) (UniProt P09917).
T2 sequence (whole entry): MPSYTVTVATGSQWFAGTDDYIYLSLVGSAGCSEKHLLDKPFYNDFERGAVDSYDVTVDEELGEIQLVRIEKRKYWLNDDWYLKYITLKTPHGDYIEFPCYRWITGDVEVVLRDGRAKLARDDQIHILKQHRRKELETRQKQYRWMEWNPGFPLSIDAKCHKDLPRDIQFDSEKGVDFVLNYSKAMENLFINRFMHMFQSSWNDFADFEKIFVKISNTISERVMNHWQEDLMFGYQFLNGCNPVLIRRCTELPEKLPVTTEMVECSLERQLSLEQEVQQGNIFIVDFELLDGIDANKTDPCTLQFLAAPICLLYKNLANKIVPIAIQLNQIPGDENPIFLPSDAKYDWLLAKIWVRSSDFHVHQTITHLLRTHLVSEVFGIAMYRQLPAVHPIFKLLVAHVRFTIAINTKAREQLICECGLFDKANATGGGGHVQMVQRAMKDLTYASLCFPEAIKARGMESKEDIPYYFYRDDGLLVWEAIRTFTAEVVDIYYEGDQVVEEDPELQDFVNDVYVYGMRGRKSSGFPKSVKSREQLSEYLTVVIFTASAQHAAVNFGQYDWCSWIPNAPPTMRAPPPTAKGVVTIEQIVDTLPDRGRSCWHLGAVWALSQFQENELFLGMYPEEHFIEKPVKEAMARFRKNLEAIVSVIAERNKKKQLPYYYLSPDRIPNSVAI
Put plainly: Activation of human 5-LOX assessed as H2DCFDA oxidation at 100 uM using arachidonic acid substrate incubated for 5 mins by fluorescence assay. The method in brief:
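Human 5-LOX activity followed as AA-driven oxidation of H2DCFDA to fluorescent dichlorofluorescein (ex 500/em 520 nm), recorded for 5 min. Compound handled as in the 15-LOX assay.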

Experiment [4] deals with Blood. Put plainly: Reduction in TXB2 in production in human whole blood at 100 uM pre-incubated for 20 mins before stimulation with LPS and A23187 for 120 mins by LC-MS/MS method. It counts as functional. More on the design: scale not given: the % may be the effect or the level left. An outline of the steps:
as §1

`CN1CCN(CC(=O)N2N=C3/C(=C/c4ccccc4)CCCC3C2c2ccccc2)CC1` (centres undefined): the outcome in experiment [1] was Active. The results for the Activity in experiment [2], in experiment [3] and in experiment [4] were 33%, under 5% and 27%, respectively.
